Measurements published in ChEMBL document CHEMBL5058577, “EUbOPEN Chemogenomics Library 2 (Multiplex)” (2022).

Tested on: U2OS
Assay: Multiplex assay against U2OS
Assay type: toxicity, cell-based
Conditions: human
Summary of the method: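 With compound added, live cells were imaged on a CQ1 microscope at 37°C and 5% CO2; staining with Hoechst33342, BioTracker Green Microtubule Cytoskeleton Dye, MitoTracker Red and Annexin V Alexa Fluor 680 had been done at seeding. The CellPathfinder machine-learning gating scheme split cells into Hoechst high-intensity objects or normal cells, normal cells into healthy, pyknosed or fragmented nuclei, and pyknosed cells into mitotic or apoptotic. The tubulin, mitochondrial-mass and membrane-permeability phenotypes are per cents of healthy-nucleus cells.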

[1] = 12 h, 1 µM, compound concentration 1 uM, replicate 1
[2] = 12 h, 1 µM, compound concentration 1 uM, replicate 2
[3] = 12 h, 10 µM, compound concentration 10 uM, replicate 1
[4] = 12 h, 10 µM, compound concentration 10 uM, replicate 2
[5] = 24 h, 1 µM, compound concentration 1 uM, replicate 1
[6] = 24 h, 1 µM, compound concentration 1 uM, replicate 2
[7] = 24 h, 10 µM, compound concentration 10 uM, replicate 1
[8] = 24 h, 10 µM, compound concentration 10 uM, replicate 2
[9] = 48 h, 1 µM, compound concentration 1 uM, replicate 1
[10] = 48 h, 1 µM, compound concentration 1 uM, replicate 2
[11] = 48 h, 10 µM, compound concentration 10 uM, replicate 1
[12] = 48 h, 10 µM, compound concentration 10 uM, replicate 2

## N#Cc1c(Oc2cccc(OS(=O)(=O)CCCC(F)(F)F)c2)cccc1C(F)(F)F
[1]
  Population Apoptotic (%): 77%
  Population Fragmented Nuclei (%): 27%
  Population Healthy Nuclei (%): 61%
  Population Hoechst High Intensity Objects (%): 3%
  Population Membrane Permeable-Phenotype (%): 4%
  Population Mitochondria Different-Phenotype (%): 2%
  Population Mitotic Cells (%): 22%
  Population Normal (%): 96%
  Population Pyknosed Nuclei (%): 10%
  Population Tubulin-Different-Phenotype (%): 0%
  Total Cell Count: 220
[2]
  Population Apoptotic (%): 81%
  Population Fragmented Nuclei (%): 12%
  Population Healthy Nuclei (%): 76%
  Population Hoechst High Intensity Objects (%): 0%
  Population Membrane Permeable-Phenotype (%): 7%
  Population Mitochondria Different-Phenotype (%): 7%
  Population Mitotic Cells (%): 18%
  Population Normal (%): 99%
  Population Tubulin-Different-Phenotype (%): 8%
  Total Cell Count: 109
[3]
  Population Apoptotic (%): 78%
  Population Fragmented Nuclei (%): 27%
  Population Healthy Nuclei (%): 63%
  Population Hoechst High Intensity Objects (%): 3%
  Population Membrane Permeable-Phenotype (%): 11%
  Population Mitochondria Different-Phenotype (%): 8%
  Population Mitotic Cells (%): 21%
  Population Normal (%): 96%
  Population Pyknosed Nuclei (%): 8%
  Population Tubulin-Different-Phenotype (%): 7%
  Total Cell Count: 222
[4]
  Population Apoptotic (%): 90%
  Population Fragmented Nuclei (%): 14%
  Population Healthy Nuclei (%): 75%
  Population Hoechst High Intensity Objects (%): 0%
  Population Membrane Permeable-Phenotype (%): 21%
  Population Mitochondria Different-Phenotype (%): 4%
  Population Mitotic Cells (%): 9%
  Population Normal (%): 99%
  Population Pyknosed Nuclei (%): 9%
  Total Cell Count: 112
[5]
  Population Apoptotic (%): 75%
  Population Fragmented Nuclei (%): 25%
  Population Healthy Nuclei (%): 61%
  Population Hoechst High Intensity Objects (%): 2%
  Population Membrane Permeable-Phenotype (%): 4%
  Population Mitochondria Different-Phenotype (%): 2%
  Population Mitotic Cells (%): 24%
  Population Normal (%): 97%
  Population Pyknosed Nuclei (%): 12%
  Population Tubulin-Different-Phenotype (%): 3%
  Total Cell Count: 263
[6]
  Population Apoptotic (%): 90%
  Population Fragmented Nuclei (%): 12%
  Population Healthy Nuclei (%): 79%
  Population Hoechst High Intensity Objects (%): 1%
  Population Membrane Permeable-Phenotype (%): 11%
  Population Mitochondria Different-Phenotype (%): 3%
  Population Mitotic Cells (%): 10%
  Population Normal (%): 98%
  Population Pyknosed Nuclei (%): 7%
  Population Tubulin-Different-Phenotype (%): 7%
  Total Cell Count: 130
[7]
  Population Apoptotic (%): 66%
  Population Fragmented Nuclei (%): 26%
  Population Healthy Nuclei (%): 66%
  Population Hoechst High Intensity Objects (%): 6%
  Population Membrane Permeable-Phenotype (%): 10%
  Population Mitochondria Different-Phenotype (%): 8%
  Population Mitotic Cells (%): 33%
  Population Normal (%): 93%
  Population Pyknosed Nuclei (%): 7%
  Population Tubulin-Different-Phenotype (%): 5%
  Total Cell Count: 252
[8]
  Population Fragmented Nuclei (%): 9%
  Population Healthy Nuclei (%): 83%
  Population Hoechst High Intensity Objects (%): 3%
  Population Membrane Permeable-Phenotype (%): 11%
  Population Mitochondria Different-Phenotype (%): 0%
  Population Normal (%): 96%
  Population Tubulin-Different-Phenotype (%): 7%
  Total Cell Count: 130
[9]
  Population Apoptotic (%): 87%
  Population Fragmented Nuclei (%): 17%
  Population Healthy Nuclei (%): 70%
  Population Hoechst High Intensity Objects (%): 3%
  Population Membrane Permeable-Phenotype (%): 4%
  Population Mitochondria Different-Phenotype (%): 0%
  Population Mitotic Cells (%): 12%
  Population Normal (%): 96%
  Population Pyknosed Nuclei (%): 11%
  Population Tubulin-Different-Phenotype (%): 3%
  Total Cell Count: 361
[10]
  Population Apoptotic (%): 100%
  Population Fragmented Nuclei (%): 16%
  Population Healthy Nuclei (%): 73%
  Population Hoechst High Intensity Objects (%): 2%
  Population Membrane Permeable-Phenotype (%): 9%
  Population Mitochondria Different-Phenotype (%): 4%
  Population Mitotic Cells (%): 0%
  Population Normal (%): 97%
  Population Pyknosed Nuclei (%): 9%
  Population Tubulin-Different-Phenotype (%): 7%
  Total Cell Count: 195
[11]
  Population Apoptotic (%): 91%
  Population Fragmented Nuclei (%): 23%
  Population Healthy Nuclei (%): 64%
  Population Hoechst High Intensity Objects (%): 4%
  Population Membrane Permeable-Phenotype (%): 10%
  Population Mitochondria Different-Phenotype (%): 6%
  Population Mitotic Cells (%): 8%
  Population Normal (%): 95%
  Population Pyknosed Nuclei (%): 11%
  Population Tubulin-Different-Phenotype (%): 6%
  Total Cell Count: 328
[12]
  Population Apoptotic (%): 100%
  Population Fragmented Nuclei (%): 11%
  Population Healthy Nuclei (%): 77%
  Population Hoechst High Intensity Objects (%): 3%
  Population Membrane Permeable-Phenotype (%): 13%
  Population Mitochondria Different-Phenotype (%): 4%
  Population Mitotic Cells (%): 0%
  Population Normal (%): 96%
  Population Pyknosed Nuclei (%): 10%
  Population Tubulin-Different-Phenotype (%): 7%
  Total Cell Count: 184
